The source of these data is article PMC3966491 (Chemical biology & drug design, 2013).

One data set deals with AKT1 (PKB alpha) (Homo sapiens, UniProt P31749). Nature of the data set: AKT1 in vitro kinase assay. The data set is classed as biochemical. The essentials:
(§1)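 Z′-LYTE assay. Enzyme per 10 μL reaction: AKT1 0.34–7.65 ng, AKT2 1–40 ng, or AKT3 0.56–8.3 ng. Reaction contained 2 μM Ser/Thr 06 peptide, ATP at Km, 50 mM HEPES pH 7.5, 0.01% BRIJ-35, 10 mM MgCl2 and 1 mM EGTA. After 1 h, Development Reagent A (1:2048) protease cleaved non-phosphorylated peptide. Read-out was the coumarin 445 nm/fluorescein 520 nm emission ratio; curves were fitted.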

The target of another data set is AKT2 (PKB beta) (Homo sapiens, UniProt P31751). Nature of the data set: AKT2 in vitro kinase assay. Type of data set: biochemical. The essentials:
as §1

The target of another data set is AKT3 (PKB gamma) (Homo sapiens, UniProt Q9Y243). As to the kind of experiment: AKT3 in vitro kinase assay. Type of data set: biochemical. The essentials: as §1
AKT3 (PKB gamma), sequence (Q9Y243 whole entry): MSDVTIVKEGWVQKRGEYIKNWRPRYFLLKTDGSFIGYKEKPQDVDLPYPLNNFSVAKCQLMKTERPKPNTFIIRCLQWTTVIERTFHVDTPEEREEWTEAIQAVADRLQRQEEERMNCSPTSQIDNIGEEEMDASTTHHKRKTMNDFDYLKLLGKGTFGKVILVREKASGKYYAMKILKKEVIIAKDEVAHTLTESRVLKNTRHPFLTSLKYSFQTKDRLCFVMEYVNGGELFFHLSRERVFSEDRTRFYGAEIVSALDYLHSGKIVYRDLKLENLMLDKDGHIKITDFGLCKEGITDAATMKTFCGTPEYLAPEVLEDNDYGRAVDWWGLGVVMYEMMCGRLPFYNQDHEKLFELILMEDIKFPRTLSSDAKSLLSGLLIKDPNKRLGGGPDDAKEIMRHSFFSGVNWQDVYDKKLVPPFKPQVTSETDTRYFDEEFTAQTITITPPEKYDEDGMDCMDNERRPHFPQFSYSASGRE
For the next data set, the target named is T1, CHUK (IKK alpha) (Homo sapiens, UniProt O15111).
T1 sequence (O15111 1-745): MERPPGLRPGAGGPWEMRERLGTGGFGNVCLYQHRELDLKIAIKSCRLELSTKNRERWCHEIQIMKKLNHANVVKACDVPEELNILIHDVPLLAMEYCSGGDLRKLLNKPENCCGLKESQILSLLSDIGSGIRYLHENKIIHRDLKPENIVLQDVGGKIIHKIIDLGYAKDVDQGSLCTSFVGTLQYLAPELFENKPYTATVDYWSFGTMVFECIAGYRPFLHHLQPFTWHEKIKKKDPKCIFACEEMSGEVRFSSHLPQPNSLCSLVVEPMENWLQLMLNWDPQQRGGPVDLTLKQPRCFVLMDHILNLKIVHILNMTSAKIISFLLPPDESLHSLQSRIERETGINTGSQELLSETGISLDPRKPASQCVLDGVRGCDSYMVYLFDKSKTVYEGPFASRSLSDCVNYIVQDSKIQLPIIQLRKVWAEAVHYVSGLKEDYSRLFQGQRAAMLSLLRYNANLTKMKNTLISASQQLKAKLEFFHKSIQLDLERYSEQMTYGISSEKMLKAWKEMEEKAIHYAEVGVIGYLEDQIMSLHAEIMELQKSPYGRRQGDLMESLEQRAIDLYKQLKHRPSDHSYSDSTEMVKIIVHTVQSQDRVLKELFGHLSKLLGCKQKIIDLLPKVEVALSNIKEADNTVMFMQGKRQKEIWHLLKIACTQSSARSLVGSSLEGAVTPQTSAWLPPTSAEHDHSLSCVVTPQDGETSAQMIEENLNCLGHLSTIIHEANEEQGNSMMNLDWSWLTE
As to the kind of experiment: IKKα. The data set is classed as biochemical. The essentials: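 ADAPTA ADP-detection format. Detection mix added EDTA (stop), europium-labelled anti-ADP antibody and Alexa Fluor 647 ADP tracer; ADP formation was taken from the emission ratio. Where noted, IC50 was predicted from % inhibition at 1 μM test compound, mean of two experiments.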

A further data set concerns the target T2, IKBKB (IKK beta) (Homo sapiens, UniProt O14920).
T2 sequence (O14920 1-756): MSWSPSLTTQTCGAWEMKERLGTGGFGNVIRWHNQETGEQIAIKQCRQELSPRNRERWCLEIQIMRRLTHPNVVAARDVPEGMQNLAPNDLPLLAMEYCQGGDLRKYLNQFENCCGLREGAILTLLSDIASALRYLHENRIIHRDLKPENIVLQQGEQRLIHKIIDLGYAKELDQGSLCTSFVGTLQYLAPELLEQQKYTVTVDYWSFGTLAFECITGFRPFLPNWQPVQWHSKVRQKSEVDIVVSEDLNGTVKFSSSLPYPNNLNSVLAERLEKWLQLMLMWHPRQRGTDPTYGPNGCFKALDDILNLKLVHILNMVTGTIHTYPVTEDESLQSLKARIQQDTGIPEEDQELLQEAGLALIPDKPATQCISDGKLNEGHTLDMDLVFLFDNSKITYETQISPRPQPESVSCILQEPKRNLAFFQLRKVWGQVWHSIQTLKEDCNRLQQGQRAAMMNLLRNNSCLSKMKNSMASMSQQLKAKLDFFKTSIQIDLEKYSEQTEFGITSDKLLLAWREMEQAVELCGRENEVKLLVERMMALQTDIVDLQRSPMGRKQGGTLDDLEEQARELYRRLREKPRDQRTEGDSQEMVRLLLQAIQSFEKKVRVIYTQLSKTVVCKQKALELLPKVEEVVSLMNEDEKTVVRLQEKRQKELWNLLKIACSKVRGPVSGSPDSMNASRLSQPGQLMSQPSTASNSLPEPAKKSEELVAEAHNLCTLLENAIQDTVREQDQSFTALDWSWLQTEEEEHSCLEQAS
As to the kind of experiment: IKKβ. The data set is classed as biochemical. The essentials:
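Z′-LYTE format. Development used Reagent B (1:64) protease; read-out was the coumarin 445 nm/fluorescein 520 nm emission ratio. Where noted, IC50 was predicted from % inhibition at 10 μM test compound, mean of two experiments.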

In data set [1] the test system is 21 protein kinases including SPHK1, SPHK2, FES and AURKB. Nature of the data set: in vitro selectivity against 21 protein kinases. The data set is classed as biochemical. To be noted: 21 protein kinases previously inhibited by compound 1.
Data set [2] relates to AKT levels and phosphorylation of its substrate PRAS40. Nature of the data set: Western blot of AKT pathway in melanoma UACC903 cells. Type of data set: cell-based, human. To be noted: 4 hours. Background: A western blot detects proteins with antibodies after separation by electrophoresis.
The test system of data set [3] is phosphorylation of IKK Ser176/180 and total IκB levels. Nature of the data set: Western blot of NF-κB pathway in TNF-α stimulated UACC903 cells. Type of data set: cell-based, human. To be noted: 10 μM, 1 hour prior to TNF-α stimulation (20 ng/ml).
Data set [4] is described as follows: in vitro plasma stability. Type of data set: in vitro ADME.
Data set [5] is described as follows: in vitro microsomal stability. The data set is classed as in vitro ADME.
The test system of data set [6] is Human UACC903 melanoma cells xenograft. As to the kind of experiment: in vivo melanoma xenograft study. To be noted: oral gavage twice a week, 10 mg/kg and 25 mg/kg, single agent, nude mice.
Data set [7] deals with UACC903 xenograft tumor sections. As to the kind of experiment: TUNEL and IκB immunohistochemistry of xenograft tumor sections. The data set is classed as in vivo, nude mice. To be noted: tumors from treated mice vs vehicle, after 28 days. The essentials:
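Female nude mice (6–7 weeks) received 1×10^6 UACC903 cells in PBS subcutaneously in the flank. After 4 weeks, tumours were fixed, paraffin-sectioned, immunostained (DAB, haematoxylin) or TUNEL-stained, then scanned. Scores: TUNEL-positive nuclei/area and IκB immunoscore/area; error bars SEM.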

AKT2 (PKB beta), sequence (P31751 whole entry): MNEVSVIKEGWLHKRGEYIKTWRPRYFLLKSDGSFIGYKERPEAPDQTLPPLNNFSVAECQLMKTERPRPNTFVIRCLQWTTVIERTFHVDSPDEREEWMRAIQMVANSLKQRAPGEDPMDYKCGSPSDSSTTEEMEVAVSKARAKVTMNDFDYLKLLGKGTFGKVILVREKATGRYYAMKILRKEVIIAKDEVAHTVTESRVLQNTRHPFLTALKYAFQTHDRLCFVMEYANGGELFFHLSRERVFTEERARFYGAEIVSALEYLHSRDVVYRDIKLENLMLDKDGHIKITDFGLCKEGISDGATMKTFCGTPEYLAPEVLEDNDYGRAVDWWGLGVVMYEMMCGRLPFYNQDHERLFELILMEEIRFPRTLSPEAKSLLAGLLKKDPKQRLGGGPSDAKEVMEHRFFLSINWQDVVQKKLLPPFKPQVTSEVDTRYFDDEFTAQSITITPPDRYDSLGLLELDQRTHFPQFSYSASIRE
AKT1 (PKB alpha), sequence (P31749 whole entry): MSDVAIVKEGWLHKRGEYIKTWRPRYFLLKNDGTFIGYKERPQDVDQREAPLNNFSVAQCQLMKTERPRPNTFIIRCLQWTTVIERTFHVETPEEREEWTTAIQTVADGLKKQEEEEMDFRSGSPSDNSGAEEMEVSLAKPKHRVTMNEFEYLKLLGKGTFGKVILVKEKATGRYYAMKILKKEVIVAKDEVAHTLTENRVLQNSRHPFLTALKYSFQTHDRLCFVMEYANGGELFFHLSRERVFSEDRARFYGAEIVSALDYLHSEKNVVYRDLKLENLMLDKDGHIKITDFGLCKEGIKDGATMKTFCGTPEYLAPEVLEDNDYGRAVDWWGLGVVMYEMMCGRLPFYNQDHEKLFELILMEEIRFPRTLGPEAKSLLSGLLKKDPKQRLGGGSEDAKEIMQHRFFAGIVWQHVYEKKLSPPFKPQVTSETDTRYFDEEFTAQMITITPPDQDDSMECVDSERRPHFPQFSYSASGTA

By IC50 is commonly meant the concentration that gives 50% inhibition. A high value points to weaker potency. Regarding `O=C(/C=C/c1nc2cc(F)ccc2[nH]1)c1c(-c2ccccc2)c2cc(Cl)ccc2[nH]c1=O` [compound 42, (E)-6-chloro-3-(3-(5-fluoro-1H-benzo[d]imidazol-2-yl)acryloyl)-4-phenylquinolin-2(1H)-one], the IC50 against AKT1 (PKB alpha) was found to be 5.01 µM; on AKT2 (PKB beta) it was 3.43 µM; against AKT3 (PKB gamma), 6.49 µM; against CHUK (IKK alpha), 6.03 µM; at IKBKB (IKK beta), 1.9 µM. Besides, the “IC50 values against all the selected kinases (in words)” value in data set [1] is listed as “low micromolar range”. In addition, in data set [2], the “inhibition of AKT levels and PRAS40 phosphorylation” value is on record as “effectively inhibited”. Also, the “inhibition of phosphorylation of IKK Ser176/180 and total IκB levels” value in data set [3] is given as “effectively inhibited”. In addition, the plasma stability entry in data set [4] is recorded as “favorable”. For the same compound, the microsomal stability entry in data set [5] was “favorable”. Also, the “tumor growth in xenograft” value in data set [6] was “Remarkable tumor growth/suppression”. In data set [7], the “IκB expression in tumors” value was “higher IκB expression”. For the same compound, in data set [7], the “apoptosis in tumors (TUNEL staining)” value is reported as “higher levels of apoptosis”.
